Activity calls are given as the source filed them.
Assays:
K562 [1] = assay: Effect on PSMB6 gene expression in human K562 cells assessed as change in mRNA transcript expression at 10 nM after 48 hrs by DNA microarray analysis relative to control; assay type: functional
How it was run: (§1)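 K562 CML cells (b3a2 Bcr-Abl) in standard ATCC-recommended culture, exposed once to 10 nM conjugate and harvested at 48 h. Untreated controls were also collected at 48 h. Transcripts were profiled on Human Gene 1.0 ST whole-genome oligonucleotide arrays, and each treated level was expressed relative to the untreated control, with a cutoff of at least twofold change.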

K562 [2] = assay: Effect on HIST1H2AC gene expression in human K562 cells assessed as change in mRNA transcript expression at 10 nM after 48 hrs by DNA microarray analysis relative to control; assay type: functional
How it was run: (§2)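 Transcripts were profiled on Affymetrix GeneChip Human Gene 1.0 ST arrays in K562 cells treated at 10 nM. Treated cells were collected at 6, 12, 24 and 48 h; untreated controls were collected at 48 h. Transcripts changed at least twofold versus control were scored.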

K562 [3] = assay: Effect on UBE2W gene expression in human K562 cells assessed as change in mRNA transcript expression at 10 nM after 48 hrs by DNA microarray analysis relative to control; assay type: functional
How it was run: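 K562 CML cells (b3a2 Bcr-Abl) kept under standard culture conditions were exposed to 10 nM conjugate and harvested at 6, 12, 24 and 48 h. Untreated controls were harvested at 48 h. Whole-transcript oligonucleotide microarray profiling was done, and changes of at least twofold versus control were scored.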

K562 [4] = assay: Effect on HIST1H1C gene expression in human K562 cells assessed as change in mRNA transcript expression at 10 nM after 48 hrs by DNA microarray analysis relative to control; assay type: functional; how it was run: as §2
K562 [5] = assay: Effect on FERMT2 gene expression in human K562 cells assessed as change in mRNA transcript expression at 10 nM after 48 hrs by DNA microarray analysis relative to control; assay type: functional; how it was run: as §2
K562 [6] = assay: Cytotoxicity against human K562 cells by MTS assay; assay type: functional, cell-based
How it was run: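 Proliferation of K562 cells (ATCC, standard culture) was read as mitochondrial conversion of the MTS tetrazolium to formazan, using the CellTiter 96 Aqueous One reagent. EC50 was derived from these readings.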

K562 [7] = assay: Downregulation of histone H4E mRNA expression in human K562 cells at 125 nM after 48 hrs by real-time PCR analysis; assay type: functional, cell-based
How it was run: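 K562 cells were treated for 48 h, and H4c and H4e mRNA were measured by one-step real-time RT-PCR. Reverse transcription ran at 50 °C for 10 min, then hot-start activation at 95 °C for 15 min. Cycling was 45 cycles of 95 °C 15 s, 55 °C 30 s and 72 °C 30 s. Levels were normalized to GAPDH mRNA; error bars are SD.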

K562 [8] = assay: Downregulation of histone H4C mRNA expression in human K562 cells at 250 nM after 48 hrs by real-time PCR analysis; assay type: functional
How it was run: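 Treated K562 cells were assayed by one-step real-time RT-PCR. Reverse transcription ran 50 °C for 10 min, then hot-start polymerase activation at 95 °C for 15 min. Cycling was 45 cycles of 95 °C 15 s, 55 °C 30 s and 72 °C 30 s. Levels were normalized to GAPDH mRNA; error shown as standard deviation.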

K562 [9] = assay: Induction of apoptosis in human K562 cells assessed as viable cells at 125 nM after 48 hrs by annexin-V FITC and propidium iodide staining-based FACS analysis; assay type: functional; details: K562, 48 h, read-out: Activity
How it was run: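 K562 cells were exposed to conjugate in culture medium for 48 h, then stained with annexin V-FITC plus propidium iodide. Cell populations were quantified by flow cytometry.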

K562 [10] = assay: Induction of apoptosis in human K562 cells assessed as viable cells at 250 nM after 48 hrs by annexin-V FITC and propidium iodide staining-based FACS analysis; assay type: functional; details: K562, 48 h, read-out: Activity
How it was run: (§3)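 Treated K562 cells […] stained with Annexin V-FITC/propidium iodide. Apoptosis was scored by two-dimensional flow cytometry at a core FACS facility.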

K562 [11] = assay: Induction of apoptosis in human K562 cells assessed as early apoptotic cells at 250 nM after 48 hrs by annexin-V FITC and propidium iodide staining-based FACS analysis; assay type: functional; how it was run: as §3
K562 [12] = assay: Effect on EIF4B gene expression in human K562 cells assessed as change in mRNA transcript expression at 10 nM after 48 hrs by DNA microarray analysis relative to control; assay type: functional; how it was run: as §2
K562 [13] = assay: Effect on DHFR gene expression in human K562 cells assessed as change in mRNA transcript expression at 10 nM after 48 hrs by DNA microarray analysis relative to control; assay type: functional; how it was run: as §2
K562 [14] = assay: Effect on S100A4 gene expression in human K562 cells assessed as change in mRNA transcript expression at 10 nM after 48 hrs by DNA microarray analysis relative to control; assay type: functional; how it was run: as §1
K562 [15] = assay: Effect on RNU5E gene expression in human K562 cells assessed as change in mRNA transcript expression at 10 nM after 48 hrs by DNA microarray analysis relative to control; assay type: functional; how it was run: as §1
K562 [16] = assay: Induction of apoptosis in human K562 cells assessed as late apoptotic cells at 250 nM after 48 hrs by annexin-V FITC and propidium iodide staining-based FACS analysis; assay type: functional; how it was run: as §3
K562 [17] = assay: Effect on ANKRD20B gene expression in human K562 cells assessed as change in mRNA transcript expression at 10 nM after 48 hrs by DNA microarray analysis relative to control; assay type: functional; how it was run: as §2
K562 [18] = assay: Effect on RHD/RHCE gene expression in human K562 cells assessed as change in mRNA transcript expression at 10 nM after 48 hrs by DNA microarray analysis relative to control; assay type: functional; how it was run: as §1
K562 [19] = assay: Effect on ITGA2B gene expression in human K562 cells assessed as change in mRNA transcript expression at 10 nM after 48 hrs by DNA microarray analysis relative to control; assay type: functional; how it was run: as §1
K562 [20] = assay: Effect on ATP1B2 gene expression in human K562 cells assessed as change in mRNA transcript expression at 10 nM after 48 hrs by DNA microarray analysis relative to control; assay type: functional; how it was run: as §2
K562 [21] = assay: Effect on SLC4A1 gene expression in human K562 cells assessed as change in mRNA transcript expression at 10 nM after 48 hrs by DNA microarray analysis relative to control; assay type: functional; how it was run: as §1
K562 [22] = assay: Effect on HIST1H2BH gene expression in human K562 cells assessed as change in mRNA transcript expression at 10 nM after 48 hrs by DNA microarray analysis relative to control; assay type: functional; how it was run: as §2
K562 [23] = assay: Effect on GTDC1 gene expression in human K562 cells assessed as change in mRNA transcript expression at 10 nM after 48 hrs by DNA microarray analysis relative to control; assay type: functional; how it was run: as §2
K562 [24] = assay: Effect on BBS9 gene expression in human K562 cells assessed as change in mRNA transcript expression at 10 nM after 48 hrs by DNA microarray analysis relative to control; assay type: functional; how it was run: as §2
K562 [25] = assay: Effect on IMMP2L gene expression in human K562 cells assessed as change in mRNA transcript expression at 10 nM after 48 hrs by DNA microarray analysis relative to control; assay type: functional; how it was run: as §1
K562 [26] = assay: Effect on SNORD80 gene expression in human K562 cells assessed as change in mRNA transcript expression at 10 nM after 48 hrs by DNA microarray analysis relative to control; assay type: functional; how it was run: as §1

In the case of `CC(=O)Nc1cn(C)c(C(=O)Nc2cn(C)c(C(=O)NCCC(=O)Nc3cn(C)c(C(=O)NCCCC(=O)Nc4cc(C(=O)Nc5cn(C)c(C(=O)Nc6ccc7[nH]c(C(=O)N8CC(CCl)c9c8cc(O)c8ccccc98)cc7c6)n5)n(C)c4)n3)n2)n1` (stereo unspecified), the “fold change (FC)” value (K562 [1]) is reported as “>=2”, the “fold change (FC)” value (K562 [2]) is reported as “>=2” and the “fold change (FC)” value (K562 [3]) is reported as “>=2”. For the same compound, the “fold change (FC)” value (K562 [4]) was “>=2”, the “fold change (FC)” value (K562 [5]) was “>=2” and the EC50 (K562 [6]) was 97 nM. For the same compound, the Activity (K562 [7]) was “Active”, the Activity (K562 [8]) was 93% and the viability at 0.125 µM (K562 [9]) was 80.3%. The viability at 0.25 µM (K562 [10]) was 71.8%, the Activity (K562 [11]) was 17.1% and the “fold change (FC)” value (K562 [12]) was “>=2”. The “fold change (FC)” value (K562 [13]) was “>=2”, the “fold change (FC)” value (K562 [14]) was “>=2” and the “fold change (FC)” value (K562 [15]) was “>=2”. For the same compound, the Activity (K562 [16]) was 8.53%, the “fold change (FC)” value (K562 [17]) was “>=2” and the “fold change (FC)” value (K562 [18]) was “>=2”. For the same compound, the “fold change (FC)” value (K562 [19]) was “>=2”, the “fold change (FC)” value (K562 [20]) was “>=2” and the “fold change (FC)” value (K562 [21]) was “>=2”. For the same compound, the “fold change (FC)” value (K562 [22]) was “>=2”, the “fold change (FC)” value (K562 [23]) was “>=2” and the “fold change (FC)” value (K562 [24]) was “>=2”. The “fold change (FC)” value (K562 [25]) was “>=2” and the “fold change (FC)” value (K562 [26]) was “>=2”.

— ChEMBL document CHEMBL1157704, “Potent activity against K562 cells by polyamide-seco-CBI conjugates targeting histone H4 genes” (Bioorg Med Chem, 2010)
